# DDE Tn6 FP inh – inhibitors of Tn6 peptide binding to human fibrin DD(E) | P02675 | Fibrin DD(E) TRITC-Tn6 fluorescence polarization displacement | inhibition, % at 8.3 µM | 0.21% of 370,000 active;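 active = inhibition above a per-campaign cutoff: mean of compounds within control limits plus 3 SD, cut at about 15% in these data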
# CRFBP-R2 agonist – agonists of human CRF-binding protein/CRF-R2 receptor complex; HEK293 CRF-R2/CRF-BP, calcium dye fluorescence (FLIPR); percent of saturating CRF peptide response; activation, % at 13.2 µM; 0.46% of 350,000 active; AID 588473;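 active = activation of at least 50%, plus an integration ratio under a set limit after plate pattern correction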
# CRFBP-R2 block – blocks CRF-induced signaling of the CRF-BP/CRF-R2 complex. inhibition, % at 11.8 µM. HEK293 CRF-R2/CRF-BP, CRF-induced calcium fluorescence. 0.59% of 350,000 active;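 active = inhibition of the ligand-induced calcium signal above about 50% at the single tested concentration, limit read from the data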
# Tn7 DDE FP – inhibitors of Tn7 peptide binding to human fibrin DD(E). P02675. FP displacement of FITC-Tn7 peptide from fibrin DD(E); 0% = median of compound wells per plate. inhibition, % at 8.3 µM. 0.13% of 370,000 active. AID 720508;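 active = inhibition above the mean of compounds falling within the control limits plus 3 SD of them, cut at about 14% in these data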
#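 Assay system: human fibrin DD(E) protein / Input: 2 µM fibrin DD(E) / Benchmarks: high control of 10 µM Aha-Tn7 peptide / Measured by: fluorescence polarization of the labelled Tn7 tracer / Medium: Tris buffer with calcium and detergent, pH 7.8 / Timing: 10 min compound pre-incubation, 3 h probe incubation at room temperature / Repeats: one replicate per compound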
# NRP1-CendR mod – alters CendR peptide binding to human NRP-1; O14786; FAM-RPARPAR peptide binding to NRP-1, fluorescence polarization; inhibition, % at 25 µM; 0.85% of 360,000 active; AID 602438;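 active = inhibition or corrected inhibition above about 18%, plus a signal ratio from 0.5 to 1.5, limit read from the data, passing the limit was not always enough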
# proKLK7 act – proKLK7 (human) activation, primary screen; 0.9% of 370,000 active; activation, % at 7 µM; purified proKLK7, EDANS-DABCYL substrate fluorescence; 100% is mature enzyme control, 0% vehicle; AID 652039;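 active = activation above the mean of all tested compounds plus 3 SD, computed per campaign excluding outliers beyond control limits, cut at about 13% in these data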
# Target sequence (P49862 whole entry, looked up): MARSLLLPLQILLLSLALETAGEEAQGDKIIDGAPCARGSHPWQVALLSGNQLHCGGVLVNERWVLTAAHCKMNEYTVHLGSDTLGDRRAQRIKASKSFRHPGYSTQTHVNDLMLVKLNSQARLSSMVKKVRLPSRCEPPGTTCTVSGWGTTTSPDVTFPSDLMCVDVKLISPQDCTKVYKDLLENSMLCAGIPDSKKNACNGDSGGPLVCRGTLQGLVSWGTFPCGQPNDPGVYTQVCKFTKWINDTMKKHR
# A number is an active result; i = inactive; nt = no result shown. Hits are enriched below; roughly 2.9% of the tested compounds scored in any of these assays.
SMILES,DDE Tn6 FP inh,CRFBP-R2 agonist,CRFBP-R2 block,Tn7 DDE FP,NRP1-CendR mod,proKLK7 act
CC(C)(C)OC(=O)N1CCCN(C(=O)Nc2cccc(Cl)c2)CC1,i,i,113.2,i,i,i
OCCCn1c(CCNc2nc(-c3ccc(Cl)cc3)cs2)nc2cc(C(F)(F)F)ccc21,i,i,i,i,i,i
O=C1[C@H]2[C@H](C=CC[C@H]2C(=O)N2CCN(c3ccccc3)CC2)CCN1Cc1ccc(Cl)c(Cl)c1,i,i,i,i,i,i
C=CCN1C(=O)/C(=C2/Sc3ccccc3N2CC)SC1=S,i,i,i,i,77.2,i
CCc1ccc(OCC(=O)Nc2ccc(S(=O)(=O)N3CCCC3)cc2)c(Br)c1,i,i,i,i,i,i
COc1ccccc1C=NNc1ccc([N+](=O)[O-])cn1,i,i,i,i,24,i
O=[N+]([O-])c1cc([N+](=O)[O-])c2nonc2c1Nc1ccc(O)cc1,18,i,i,i,i,i
CCc1ccc(Nc2n[n+](-c3ccccc3)c(-c3ccc(N(CC)CC)cc3)s2)cc1,i,67,i,i,i,i
CCOc1ccc(Cl)cc1S(=O)(=O)n1nnc2ccccc21,i,i,107,i,i,i
O=C(OCc1cn(Cc2ccc(F)cc2)nn1)N1CCOCC1,i,nt,nt,i,nt,i
C[C@H]1[C@@H](NC(=O)C(c2ccccc2)c2ccccc2)CC[C@@]23CCCN2C(=O)CCC[C@@H]13,i,nt,nt,i,nt,nt
CCOc1ccc(NC(=O)NNC(=O)c2ccc3ccccc3c2O)cc1,i,i,i,i,26,i
O=C(NCCc1c[nH]c2ccccc12)OCc1cn(-c2cccc(C(F)(F)F)c2)nn1,i,nt,nt,i,nt,i
CC(CCc1ccco1)NC(=O)c1cccc2c1C(=O)N(C1CCCCC1)C2 (stereo not drawn),i,i,51.3,i,i,i
CN[C@H]1C[C@H]2c3[nH]c4c(-c5cccc(C)c5)cccc4c3CCN2C[C@H]1[C@H](C)O,i,nt,nt,i,nt,i
NNC(=O)c1cccn(Cc2cccc(C(F)(F)F)c2)c1=O,i,i,i,i,i,i
COc1ccccc1C(=O)NC(CCSC)C(=O)NC1CCCCCC1 (stereo not drawn),i,i,101,i,i,i
O=C(c1ccc(F)cc1Cl)N1CCCC(c2nc(-c3cccs3)no2)C1 (stereo not drawn),i,nt,nt,i,nt,i
Cc1ccc(CN2CCN(/N=C/c3ccc(C(=O)O)cc3)CC2)cc1,i,i,i,i,i,i
CCc1nnc(NC(=O)CCC(=O)N2CCN(Cc3cc(Cl)ccc3OC)CC2)s1,i,i,105.8,i,i,i
Cc1cccc(-c2cc(C(=O)Nc3c(C)n(C)n(-c4ccccc4)c3=O)c3ccccc3n2)c1,i,i,i,i,33.4,i
c1ccc(-c2ccc(C3=Nn4c(nnc4-c4ccccn4)SC3)cc2)cc1,i,nt,nt,i,nt,i
O=C1NC(=S)S/C1=C\c1cc(Cl)ccc1Cl,i,i,70,i,i,i
COC(=O)C1N[C@@H]([C@@H](NC(=O)COc2ccccc2)C(=O)NC2CC2)SC1(C)C (stereo partly drawn),i,i,i,i,31,i
COc1ccc(-c2cc(C(=O)NN=Cc3ccc(C)s3)[nH]n2)cc1,i,nt,nt,i,nt,i
SMILES,DDE Tn6 FP inh,CRFBP-R2 agonist,CRFBP-R2 block,Tn7 DDE FP,NRP1-CendR mod,proKLK7 act
S=C(Nc1ccccc1Oc1ccccc1)Nc1cccc(Cl)c1Cl,i,i,i,i,28.2,i
O=C(CSc1nnc(-c2cccs2)n1Cc1ccccc1)NCc1ccc2c(c1)OCO2,i,i,i,i,24,i
O=C1c2cccc3cccc(c23)C(=O)N1CCO,i,i,i,i,i,i
CC(C)(C)C(=O)OC12CCCN(C1)/C(=C/c1ccccc1)C2 (stereo not drawn),i,nt,nt,i,nt,i
Cc1cccc(Oc2coc3cc(OC(=O)c4cccs4)ccc3c2=O)c1,i,i,i,i,i,41
Cc1nn(CC(=O)N(C)C2(C#N)CCCCC2)c(C)c1[N+](=O)[O-],i,111,i,i,i,i
CCCC(=O)N1CCC[C@]2(CC[C@H](CCC#N)O2)C1,i,nt,nt,i,nt,i
COc1cccc(NS(=O)(=O)c2c(C(=O)N3CCCCCC3)c(C)n(C)c2C)c1,i,i,i,i,i,i
CC/C=C/C(=O)N1CC2(CC(c3cccc(NC(=O)c4ccccc4)c3)=NO2)C[C@@H]1C(N)=O (stereo partly drawn),i,i,i,i,23.4,i
c1ccc2c(CN3CCCCC3)csc2c1,i,96,i,i,i,i
CC1(C(=O)NCc2cccc3ccccc23)CCN1Cc1cccc2c1OCO2 (stereo not drawn),i,nt,nt,i,25.5,i
Cc1ccc(N2CCN(S(=O)(=O)N3CCCCC3)CC2)cc1C,i,i,i,i,31,i
COc1ccc(C(=O)OCCCN(C)C2CN(Cc3cn(Cc4ccccc4C(F)(F)F)nn3)S(=O)(=O)C2)cc1OC (stereo not drawn),i,nt,nt,i,nt,i
COc1ccc(-c2csc(C(O)c3ccc(F)c(F)c3)n2)cn1 (stereo not drawn),i,nt,nt,i,21.3,i
O=C(CN(C(=O)CCC(=O)Nc1ccccn1)c1ccc2c(c1)OCO2)NCc1ccco1,i,i,i,i,22,i
O=C(CN1CCc2onc(-c3ccc(-n4cc(COc5ccc([N+](=O)[O-])cc5)nn4)cc3)c2C1=O)N1CCOCC1,i,nt,nt,i,nt,i
O=C(c1ccc(S(=O)(=O)Nc2ccccc2)cc1)N1CCCC(C(F)(F)F)C1 (stereo not drawn),i,73,i,i,i,i
C/C(=N\OC(=O)c1ccc(OC(C)C)cc1)c1ccc(C)c(C)c1,i,i,73,i,i,i
COCC(=O)N(C)[C@H]1C[C@H]2c3cc(N4CCN(C)CC4)ccc3CCN2C(=O)[C@H]1[C@H](C)O,i,i,111.1,i,i,i
Cn1c(=O)c(-c2ccccc2)c(O)c2ccccc21,i,i,i,i,i,i
CCOC(=O)CC[C@@H]1CC[C@]2(CCCN(S(=O)(=O)c3ccccc3)C2)O1,i,nt,nt,i,nt,i
Cc1c(OC(C)C(=O)NCc2ccccn2)ccc2c3c(c(=O)oc12)CCC3 (stereo not drawn),i,i,i,i,23,i
O=c1c(-c2ccc(Br)cc2)coc2c(CN3CCCCC3)c(O)ccc12,i,i,i,i,i,i
CCOC(=O)C1=CCC(c2ccc([N+](=O)[O-])cc2)N(S(=O)(=O)c2ccc(C)cc2)C1 (stereo not drawn),i,nt,nt,i,nt,i
C=CCN1[C@H](CC(C)C)COc2cccc(N3CCSCC3)c2S1(=O)=O,i,nt,nt,i,nt,i
CCOC(=O)CSc1nc2nc(C)cc(C)n2n1,i,i,i,i,i,i
C[C@@H](NC(=O)c1nc[nH]c1C(=O)N1CCN(c2ccccc2)CC1)c1ccccc1,i,i,i,i,22,i
O=[N+]([O-])c1ccc(/C=C/C2=NN(c3ccccc3)C(c3ccco3)C2)cc1 (stereo not drawn),i,182.5,i,i,i,i
CC[n+]1c(/C=C/C=C/N(C(C)=O)c2ccccc2)sc2cc(OC)ccc21,i,146,i,i,nt,i
CC1OC(OCC2OC(Oc3c(-c4ccc(O)cc4)oc4cc(O)cc(O)c4c3=O)C(O)C(O)C2O)C(O)C(O)C1O (stereo not drawn),i,i,i,i,22,i
